Experimental data collected from several papers.
Protocols differ between the studies behind these lines.
SIRT3: NAD-dependent protein deacetylase sirtuin-3, mitochondrial (SIRT3, Homo sapiens, UniProt Q9NTG7)
PTGS1: Prostaglandin G/H synthase 1 (PTGS1, Ovis aries, UniProt P05979)
GABRA1: Gamma-aminobutyric acid receptor subunit alpha-1 (GABRA1, Homo sapiens, UniProt P14867)

| Compound | target | read-out | action | technique | tested at | notes | inhibition |
| --- | --- | --- | --- | --- | --- | --- | --- |
| CCCCCCCCCCCCCC(=O)NCCCC[C@H](NS(C)(=O)=O)C(=O)N[C@H](C)C(=O)N[C@@H](CCCNC(=N)N)C(N)=O | SIRT3 | enzyme activity | inhibitor | – | 10 µM | – | 10% |
| NC(=O)CCNC(=S)NCCCC[C@H](NS(=O)(=O)c1cccc(F)c1)C(=O)N[C@@H](Cc1c[nH]c2ccccc12)C(=O)NC1CCC1 | SIRT3 | enzyme activity | inhibitor | – | 10 µM | – | 30% |
| CCCCCC1CC(=O)c2cc([N+](=O)[O-])ccc2O1 (stereo not drawn) | SIRT3 | enzyme activity | inhibitor | fluorescence | 200 µM | – | 16% |
| COc1ccc(-n2nc(OCCCN3CCCCC3)ccc2=O)cc1 | Transient receptor potential cation channel subfamily V member 1 (TRPV1, Homo sapiens, UniProt Q8NER1) | ligand displacement | – | – | 1 µM | – | 44.5% |
| CCCCCC1CC(=O)c2cc(Br)cc(Br)c2O1 (stereo not drawn) | SIRT3 | enzyme activity | inhibitor | fluorescence | 200 µM | – | 6.5% |
| CC(=S)NCCCC[C@H](NC(=O)OCc1ccccc1)C(=O)N[C@@H](Cc1c[nH]c2ccccc12)C(=O)N[C@@H](CC(N)=O)C(N)=O | SIRT3 | enzyme activity | inhibitor | – | 10 µM | – | 14% |
| O=C(O)Cc1ccccc1OP(=O)(O)O | Signal transducer and activator of transcription 5A, SH2 (Homo sapiens, UniProt P42229) | ligand displacement | – | FP | 100 µM | – | 40% |
| CCCCCCCCCCCCNC(=S)NCCCC[C@H](NC(=O)OCc1ccccc1)C(=O)N[C@@H](Cc1c[nH]c2ccccc12)C(=O)N[C@@H](CCCNC(=N)N)C(N)=O | SIRT3 | enzyme activity | inhibitor | – | 10 µM | – | 62% |
| C=CN1CCCn2c1nc1c2c(=O)n(C)c(=O)n1C | Adenosine receptor A2a (Adora2a, Rattus norvegicus, UniProt P30543) | ligand displacement | – | radioligand | 25 µM | cell membranes | 47% |
| CCCCCC1CC(O)c2cc(Cl)cc(Br)c2O1 (stereo not drawn) | SIRT3 | enzyme activity | inhibitor | fluorescence | 200 µM | – | 3.6% |
| CCN(CC)c1ccc(C2=NNC(=O)CC2C)cc1[N+](=O)[O-] (stereo not drawn) | cGMP-inhibited 3',5'-cyclic phosphodiesterase 3B (PDE3B, Homo sapiens, UniProt Q13370) | enzyme activity | inhibitor | – | 0.1 µM | – | 97% |
| Cc1ccc(S(=O)(=O)n2cc(CCC3CC(=O)c4cc(Cl)cc(Br)c4O3)c3ccccc32)cc1 (stereo not drawn) | SIRT3 | enzyme activity | inhibitor | fluorescence | 200 µM | – | 13% |
| CCCCCCCCCCCCNC(=S)NCCCC[C@H](NC(=O)OCc1ccccc1)C(=O)N[C@@H](Cc1c[nH]c2ccccc12)C(=O)N[C@@H](CCCCNC(=N)N)C(N)=O | SIRT3 | enzyme activity | inhibitor | – | 10 µM | – | 20% |
| O=c1c(O)c(-c2ccc(O)cc2)oc2cc(O)cc(O)c12 | PTGS1 | enzyme activity | inhibitor | absorbance | 50 µM | – | 61.4% |
| Oc1cccc(Nc2nc(-c3ccc(F)cc3F)cs2)c1 | GABRA1 | cell-free assay | – | – | 10 µM | – | -27.3% |
| CCCCCC1CC(=O)c2cc(Cl)ccc2O1 (stereo not drawn) | SIRT3 | enzyme activity | inhibitor | fluorescence | 200 µM | – | 6% |
| CC(=S)NCCCC[C@H](NC(=O)OCc1ccccc1)C(=O)N[C@@H](Cc1c[nH]c2ccccc12)C(=O)N[C@@H](CCC(=O)O)C(N)=O | SIRT3 | enzyme activity | inhibitor | – | 10 µM | – | 9% |

| Compound | target | read-out | action | technique | tested at | notes | inhibition |
| --- | --- | --- | --- | --- | --- | --- | --- |
| O=C(c1ccc(Cl)cc1)N(Cc1ccccc1)C1CCCCC1 | GABRA1 | cell-free assay | – | – | 10 µM | – | -34.8% |
| O=c1c(O)c(-c2ccc(O)cc2)oc2cc(O[C@@H]3O[C@H](CO)[C@@H](O)[C@H](O)[C@H]3O)cc(O)c12 | PTGS1 | enzyme activity | inhibitor | absorbance | 50 µM | – | 58.8% |
| CC(=S)NCCCC[C@H](NC(=O)OCc1ccccc1)C(=O)N[C@@H](Cc1c[nH]c2ccccc12)C(=O)N[C@@H](CCCNC(=N)N)C(N)=O | SIRT3 | enzyme activity | inhibitor | – | 10 µM | – | 43% |
| CN1CC(Oc2cnc(C#N)cc2-c2ccn3nc(NC(=O)C4CC4)cc3c2)C1 | Transcription initiation factor TFIID subunit 1-like (TAF1L, Homo sapiens, UniProt Q8IZX4) | enzyme activity | inhibitor | – | 1 µM | – | -5% |
| Cc1ncc([N+](=O)[O-])n1C(=NO)c1ccccc1C(F)(F)F | Fas-activated serine/threonine kinase (Homo sapiens, UniProt Q14296) | enzyme activity | inhibitor | – | 10 µM | – | 7.77% |
| C[C@@H](NC(=O)[C@H](CCCCNC(=O)C(F)(F)F)NS(C)(=O)=O)C(=O)N[C@@H](CCCNC(=N)N)C(N)=O | SIRT3 | enzyme activity | inhibitor | – | 100 µM | – | 10% |
| CCCCNC(=S)NCCCC[C@H](NS(=O)(=O)c1cccc(F)c1)C(=O)N[C@@H](Cc1c[nH]c2ccccc12)C(=O)NC1CCC1 | SIRT3 | enzyme activity | inhibitor | – | 1 µM | – | 16% |
| CCCCCCCCCCCCNC(=S)NCCCC[C@H](NC(=O)OCc1ccccc1)C(=O)N[C@@H](CCCCN)C(=O)N[C@@H](CCCNC(=N)N)C(N)=O | SIRT3 | enzyme activity | inhibitor | – | 1 µM | – | 54% |
| COc1cc(NC(C)=O)c(Cl)cc1C(=O)Nc1nccs1 | GABRA1 | cell-free assay | – | – | 10 µM | – | -34.8% |
| CCCCCC1CCc2cc(Cl)cc(Br)c2O1 (stereo not drawn) | SIRT3 | enzyme activity | inhibitor | fluorescence | 200 µM | – | 1.2% |
| O=C(Nc1cccc(C(=O)Nc2ccc3[nH]ncc3c2)c1)Nc1ccccc1F | BDNF/NT-3 growth factors receptor (NTRK2, Homo sapiens, UniProt Q16620) | enzyme activity | inhibitor | FRET | 1 µM | – | 27.8% |
| O=C(NC1CCC1)[C@H](Cc1c[nH]c2ccccc12)NC(=O)[C@H](CCCCNC(=S)NCCn1nn[nH]c1=O)NS(=O)(=O)c1cccc(F)c1 | SIRT3 | enzyme activity | inhibitor | – | 100 µM | – | 10% |
| O=C1CC(CCc2c[nH]c3ccccc23)Oc2c(Br)cc(Cl)cc21 (stereo not drawn) | SIRT3 | enzyme activity | inhibitor | fluorescence | 200 µM | – | 20% |
| O=c1c(O[C@@H]2O[C@H](CO)[C@@H](O)[C@H](O)[C@H]2O)c(-c2ccc(O)cc2)oc2cc(O)cc(O)c12 | PTGS1 | enzyme activity | inhibitor | absorbance | 50 µM | – | 66.9% |
| CC(C)C1CC(=O)c2cc(Cl)cc(Br)c2O1 (stereo not drawn) | SIRT3 | enzyme activity | inhibitor | fluorescence | 200 µM | – | 4.4% |
| CN(C)C1CCN(CC#Cc2nn(C3CCCC3)c3nc(NCc4ccccc4)ncc23)C1 (stereo not drawn) | Ribosomal protein S6 kinase alpha-3 (RPS6KA3, Homo sapiens, UniProt P51812) | enzyme activity | inhibitor | FRET | 1 µM | – | 2% |
